Reference: ChEMBL document CHEMBL4819003, “Optimization of novel oxidative DIMs as Nur77 modulators of the Nur77-Bcl-2 apoptotic pathway” (Eur J Med Chem, 2021)
Each block holds one molecule with its values, some of them ahead of it. The source made the active and inactive calls. No cut-off for these calls is given here.

Tests used:
[1] = AUC (0 to t) in male Sprague-Dawley rat at 0.5 mg/kg, iv measured for 36 hrs by LC-MS/MS analysis; format: ADME, organism-based; set-up: time 36 hrs, dose 0.5 mg/kg; settings: in vivo
Method in brief: (§1)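 Sprague-Dawley rats (200–220 g), three per sex per route, were dosed at 0.5 mg/kg IV or 5 mg/kg PO in DMSO/Tween-80/water (1:5:94). Heparinized blood was drawn from 5 min to 36 h after IV dosing and from 1 h to 36 h after oral dosing. Plasma was deproteinized with methanol (2% HCl) plus carbamazepine internal standard, measured by LC-MS/MS, and reported as mean ± SD.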

[2] = AUC (0 to t) in male Sprague-Dawley rat at 5 mg/kg, po measured for 36 hrs by LC-MS/MS analysis; format: ADME, organism-based; set-up: dose 5 mg/kg, time 36 hrs; settings: in vivo; method in brief: as §1
[3] = Cmax in male Sprague-Dawley rat at 5 mg/kg, po measured for 36 hrs by LC-MS/MS analysis; format: ADME, organism-based; set-up: route oral, time 36 hrs, dose 5 mg/kg; settings: in vivo
[4] = Cmax in female Sprague-Dawley rat at 5 mg/kg, po measured for 36 hrs by LC-MS/MS analysis; format: ADME, organism-based; set-up: route oral, time 36 hrs, dose 5 mg/kg; settings: in vivo
[5] = Tmax in male Sprague-Dawley rat at 5 mg/kg, po measured for 36 hrs by LC-MS/MS analysis; format: ADME, organism-based; settings: in vivo
Method in brief: (§2)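 Sprague-Dawley rats (200–220 g), three males and three females per route group. Dosed 5 mg/kg orally or 0.5 mg/kg IV as a solution in DMSO/T-80/H2O (1:5:94 by volume). Heparinized blood was drawn from 5 min to 36 h after IV and 1–36 h after oral dosing. Plasma was protein-precipitated with methanol (2% HCl) plus carbamazepine internal standard and assayed by LC-MS/MS. Parameters were taken from concentration-time data; n = 3 per sex, mean ± SD.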

[6] = Half life in male Sprague-Dawley rat at 5 mg/kg, po measured for 36 hrs by LC-MS/MS analysis; format: ADME, organism-based; settings: in vivo
[7] = Half life in female Sprague-Dawley rat at 5 mg/kg, po measured for 36 hrs by LC-MS/MS analysis; format: ADME, organism-based; settings: in vivo
[8] = MRT(0 to t) in male Sprague-Dawley rat at 0.5 mg/kg, iv measured for 36 hrs by LC-MS/MS analysis; format: ADME, organism-based; settings: in vivo
[9] = MRT(0 to t) in female Sprague-Dawley rat at 0.5 mg/kg, iv measured for 36 hrs by LC-MS/MS analysis; format: ADME, organism-based; settings: in vivo
[10] = MRT(0 to t) in male Sprague-Dawley rat at 5 mg/kg, po measured for 36 hrs by LC-MS/MS analysis; format: ADME, organism-based; settings: in vivo; method in brief: as §2
[11] = Clearance in male Sprague-Dawley rat at 0.5 mg/kg, iv measured for 36 hrs by LC-MS/MS analysis; format: ADME, organism-based; settings: in vivo
[12] = Volume of distribution at steady state in male Sprague-Dawley rat at 0.5 mg/kg, iv measured for 36 hrs by LC-MS/MS analysis; format: ADME, organism-based; settings: in vivo, read-out: Vdss; method in brief: as §2
[13] = Oral bioavailability in male Sprague-Dawley rat at 5 mg/kg measured for 36 hrs by LC-MS/MS analysis; format: ADME, organism-based; settings: in vivo; method in brief: as §2
MDA-MB-231 = experiment: Induction of apoptosis in human MDA-MB-231 cells assessed as PARP cleavage at 0.5 uM measured after 6 hrs by western blot assay relative to Di(1H-indol-3-yl)(4-(trifluoromethyl)phenyl)methylium methanesulfonate; format: functional
Method in brief: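 MDA-MB-231 in DMEM with 10% FBS, 0.5 µM for 6 h, then PARP western blot with 1:1000 primary antibodies and ECL. Cleaved PARP/PARP band intensity ratio expressed relative to the reference methylium methanesulfonate, whose ratio was set to 1. Mean ± SD, n = 3.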

BT-549 = experiment: Induction of apoptosis in human BT-549 cells assessed as PARP cleavage at 0.5 uM measured after 6 hrs by western blot assay; format: functional, cell-based
Method in brief: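 Cells exposed to 0.5 µM for 6 h. Lysates resolved by SDS-PAGE and blotted to PVDF, blocked in 5% milk/TBST, probed with primary antibodies at 1:1000, ECL detection. Apoptosis scored as the densitometric ratio of cleaved PARP band to intact PARP band; mean ± SD, n = 3.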

MEF = experiment: Induction of apoptosis in mouse MEF cells deficient in Bcl2 assessed as PARP cleavage at 0.5 uM measured after 6 hrs by Western blot assay; format: functional, cell-based
Method in brief: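 Wild-type, Nur77−/− or Bcl-2−/− mouse embryonic fibroblasts grown in DMEM with 10% FBS and treated with 0.5 µM for 6 h. PARP cleavage detected by western blot, primary antibodies at 1:1000, ECL.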

Mus musculus = experiment: Antitumour activity against FVB/N mammary tumor MMTV-PyMT mouse model assessed as inhibition of tumour growth at 3 mg/kg, po administered daily for 14 days; format: functional, organism-based; settings: time 14.0 day
Method in brief: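 Female MMTV-PyMT transgenic mice (FVB/N background), 12 weeks old, randomized n = 6 per group; daily oral gavage 3 mg/kg for 14 days. Dosing solution: DMSO stock diluted in normal saline with 5.0% (V/V) Tween-80 to 3 mg/mL. Tumours weighed at end; mean ± SD, Student's t-test versus untreated controls.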

[14] = Toxicity in mammary tumor MMTV-PyMT mouse model assessed as changes in body weight at 3 mg/kg, po administered daily for 14 days; format: organism-based; settings: in vivo, 336 h, time 14 day
Method in brief: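 Female MMTV-PyMT transgenic mice (FVB/N background), 12 weeks old, randomized n = 6 per group. They received daily oral gavage of 3 mg/kg for 14 days. Drug was dissolved in DMSO and diluted with saline containing 5.0% Tween-80 to 3 mg/mL final. Body weight was recorded after 14 days against untreated controls, mean ± SD.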

[15] = AUC (0 to t) in male/female Sprague-Dawley rat at 5 mg/kg, po measured for 36 hrs by LC-MS/MS analysis; format: ADME, organism-based; set-up: dose 5 mg/kg, time 36 hrs; settings: both, in vivo
Method in brief: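 Four Sprague-Dawley rats per route (2 male, 2 female; 200–220 g) received 0.5 mg/kg IV or 5 mg/kg PO in DMSO/Tween-80/water (1:5:94). Heparinized blood was taken at 5 min–36 h after IV dosing and at 0.5, 1, 3, 4, 6, 8, 10, 12, 24 and 36 h after oral dosing. Methanol (2% HCl) precipitation with carbamazepine internal standard preceded LC-MS/MS; values are mean ± SD.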

[16] = Cmax in male/female Sprague-Dawley rat at 5 mg/kg, po measured for 36 hrs by LC-MS/MS analysis; format: ADME, organism-based; set-up: route oral, time 36 hrs, dose 5 mg/kg; settings: both, in vivo
[17] = Clearance in male/female Sprague-Dawley rat at 0.5 mg/kg, iv measured for 36 hrs by LC-MS/MS analysis; format: ADME, organism-based; settings: both, in vivo
[18] = MRT(0 to t) in male/female Sprague-Dawley rat at 0.5 mg/kg, iv measured for 36 hrs by LC-MS/MS analysis; format: ADME, organism-based; settings: in vivo
Method in brief: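 Sprague-Dawley rats (200–220 g), four per route group (2 male, 2 female), given 0.5 mg/kg IV or 5 mg/kg orally in DMSO/T-80/H2O (1:5:94). Heparinized blood was sampled at 5 min–36 h after IV and at 0.5, 1, 3, 4, 6, 8, 10, 12, 24 and 36 h after oral dosing. Plasma was methanol (2% HCl)-precipitated with carbamazepine internal standard and quantified by LC-MS/MS. Parameters reported as mean ± SD.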

AUC(0-t) at 36 h [1]: 1120 ng·h/mL
AUC(0-t) at 36 h [2]: 2250 ng·h/mL
Cmax [3]: 143 ng/mL
Cmax [4]: 203 ng/mL
Tmax [5]: 5.33 h
half-life [6]: 5.28 h
half-life [7]: 6.81 h
MRT last at 36 h [8]: 4.31 h
MRT [9]: 3.59 h
MRT last at 36 h [10]: 12.3 h
clearance [11]: 7.5 mL/min/kg
Vd [12]: 2.56 L/kg
bioavailability [13]: 20.1%
Compound: CS(=O)(=O)[O-].FC(F)(F)c1ccc([C+](c2c[nH]c3ccccc23)c2c[nH]c3ccccc23)cc1

AUC(0-t) at 36 h [15]: 734 ng·h/mL
Cmax [16]: 57.9 ng/mL
clearance [17]: 17 mL/min/kg
MRT [18]: 0.56 h
Compound: CS(=O)(=O)[O-].Cn1cc([C+](c2ccc(C(F)(F)F)cc2)c2c[nH]c3ccccc23)c2ccccc21
fold change (FC) (MDA-MB-231): 8.93
Activity (BT-549): Active
Activity (MEF): inactive
Activity (Mus musculus): Active
Activity [14]: Non-Toxic
